Assays:
[1] = Cytotoxicity against GFP reporter gene expressing human HOG.R5 cells up to 20 ug/mL; format: cell-based
Outline: (§1)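 Run in parallel with the anti-HIV assay: HOG.R5 GFP reporter cultures given identical concentrations of test material but no virus; cell viability monitored after 4 days by combined microscopic and fluorometric measurement; CC50 derived.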

[2] = Cytotoxicity against GFP reporter gene expressing human HOG.R5 cells at 10 ug/mL; format: cell-based; details: in the assay text read “20 ug/mL” for “10 ug/mL”; outline: as §1
[3] = test system: Human immunodeficiency virus 1; experiment: Antiviral activity against HIV1 3B in human HOG.R5 cells by GFP-based reporter gene assay; format: functional, organism-based; details: Human immunodeficiency virus 1, 3B
Outline: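 HOG.R5 GFP reporter cells in microtiter wells infected with HIV-1 IIIB (2.5 ng/mL p24) in presence of test material; GFP fluorescence read after 4 days to quantify infectivity; IC50 derived.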

[4] = Cytotoxicity against GFP reporter gene expressing human HOG.R5 cells; format: cell-based; outline: as §1

| IC50 [3] | Compound | Activity [1] | Activity [2] | CC50 [4] |
| --- | --- | --- | --- | --- |
| 73.1 µM | C=C1CC[C@@H](O)[C@]2(C)CC[C@H](C(C)C)[C@@H](O)[C@H]12 | Non-toxic | Non-toxic |  |
| 120 µM | CC(=O)CC/C(=C/C1=C(C)CCC1=O)C(C)C [LITSEACHROMOLAEVANE B] | Non-toxic | Non-toxic |  |
| 27.5 µM | C=C1CC[C@H](C(C)(C)O)/C=C/[C@@H](C)CCC1=O [LITSEAGERMACRANE] |  |  | 63.4 µM |

Reference: ChEMBL document CHEMBL1159381, “New Sesquiterpenes from Litsea verticillata” (J Nat Prod, 2003)
